Sampled rows, rich in hits. Any-hit rate of the full collection: about 2.2%.
697 NFkB inh – lowers PMA/ionomycin-induced NF-kB signal in 697 B cells; 697 B-cell NF-kB luciferase reporter, 16 h; inhibition, % at 4 µM; 330,000 tested, 0.33% active; in the data active = inhibition above about 35%
miR-122 sensor – inhibitors of miR-122 in Huh7 cells; Huh7 miR-122 Renilla luciferase sensor, 48 h; neutral wells = 0, positive control = 100; activation (reporter increase), % at 12.5 µM; 340,000 tested, 0.3% active;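 active = mean replicate activation score at least 90 and every replicate individually at or above 90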;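 note: higher luciferase means less miR-122 activity so hits act as miR-122 inhibitors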
Jurkat NFkB inh – lowers PMA/ionomycin-induced NF-kB signal in Jurkat cells | AID 435003 | PMA/ionomycin-induced NF-kB luciferase reporter, luminescence | inhibition, % at 4 µM | 330,000 tested, 0.53% active; in the data active = inhibition above about 50%
NR2E3 ag-1 – human photoreceptor-specific nuclear receptor agonism. inhibition of corepressor binding, % at 3.98 µM. AID 602229. 360,000 tested, 0.35% active. CHO-S Gal4-NCOR/VP16-NR2E3 two-hybrid, luciferase;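 active = inhibition above the mean of all tested compounds plus 3 SD, cut at about 70% in these data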;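 note: 0% = DMSO with NR2E3 transfected cells and 100% = cells lacking NR2E3 construct; higher means lower luciferase signal from less NR2E3 corepressor binding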
Target sequence (Q9Y5X4 whole entry, looked up, the tested form may be a part): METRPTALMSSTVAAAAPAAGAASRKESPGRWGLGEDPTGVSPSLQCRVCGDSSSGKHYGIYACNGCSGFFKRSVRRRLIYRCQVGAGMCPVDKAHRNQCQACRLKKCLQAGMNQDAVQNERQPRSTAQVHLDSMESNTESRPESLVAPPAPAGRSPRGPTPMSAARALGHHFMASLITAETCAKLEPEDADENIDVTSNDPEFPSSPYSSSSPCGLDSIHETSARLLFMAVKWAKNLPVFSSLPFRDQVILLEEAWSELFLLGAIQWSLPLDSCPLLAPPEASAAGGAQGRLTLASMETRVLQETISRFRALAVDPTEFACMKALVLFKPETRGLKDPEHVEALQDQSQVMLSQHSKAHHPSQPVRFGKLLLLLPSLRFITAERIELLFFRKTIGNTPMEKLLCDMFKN
NR2E3 ag-2 – activates human photoreceptor nuclear receptor NR2E3; GST-NR2E3/biotin-RetCOR TR-FRET, 1536-well; 320,000 tested, 0.12% active; Q9Y5X4; inhibition of corepressor binding, % at 4.78 µM; AID 2300;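 active = percent inhibition above the cutoff of mean plus 3 SD of all tested compounds, set per screening campaign, cut at about 20% in these data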;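 note: 0% = DMSO wells and 100% = biotin wells as full block of FRET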
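Material: NR2E3–RetCOR corepressor complex | Quantity: 1.35 nM GST-tagged NR2E3 final | Schedule: 5 h at 4 °C | Replication: Singlicate compound wells | Reagent: RetCOR corepressor, biotinylated, 7 nM | Controls: Biotin wells as high control, 0.6% DMSO wells as low control | Signal: TR-FRET, Eu(K)-anti-GST donor, streptavidin-D2 acceptor, ex 340, em 617/671 nm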
FGF22 binding – FGF22 (human) thermal shift binding. recombinant FGF22 thermal shift, SYPRO orange fluorescence; percent of sucrose octasulfate shift, DMSO zero. activity (Tm shift, normalised), % at 9.99 µM. 340,000 tested, 1.5% active. AID 651658;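 active = mean Tm shift, scaled 0 neutral to 100 positive control, at about 1.3% or above, every replicate too, limit read from the data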
Target sequence (Q9HCT0 whole entry, looked up): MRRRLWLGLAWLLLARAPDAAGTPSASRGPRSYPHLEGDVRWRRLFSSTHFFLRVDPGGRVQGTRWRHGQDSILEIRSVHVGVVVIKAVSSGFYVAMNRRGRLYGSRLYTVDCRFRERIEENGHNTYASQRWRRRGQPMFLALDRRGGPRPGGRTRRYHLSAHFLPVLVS
* hit, by the source's call; nt = no result given; [ ] = remark or other dose.

SMILES | 697 NFkB inh | miR-122 sensor | Jurkat NFkB inh | NR2E3 ag-1 | NR2E3 ag-2 | FGF22 binding
S=C(Nc1ccc(Oc2ccccc2)cc1)NC1CCCC1 | 14.6 | nt | 10.4 | -35.1 | 0.4 | -0.1
CC(=O)N[C@@H]1CC[C@@H](CC(=O)NCc2ccc(Cl)cc2)O[C@@H]1CO | nt | nt | nt | nt | nt | 0.3
COc1ccc(CC(=O)NNC(=O)c2ccc(Br)s2)cc1OC | 19.8 | 4.8 | -2.2 | -13.7 | nt | 42.9*
CC(C)c1onc(C(=O)NCc2ccccn2)c1[N+](=O)[O-] | 5.5 | nt | -8.0 | 7.6 | 1.1 | 0.1
CNc1ccc(C2(O)C(=O)c3ccccc3C2=O)cc1 | -5.6 | -2.9 | -5.2 | 2.7 | -0.9 | 43.0*
CO[C@@H]1CN(C)C(=O)c2ccc(NC(C)=O)cc2OC[C@@H](C)N(C(=O)c2cccnc2)C[C@@H]1C | nt | -2.6[16.7 µM] | nt | nt | nt | 0.4
C[C@@H]1CN([C@H](C)CO)C(=O)Cc2cc(N(C)C)ccc2O[C@@H]1CN(C)Cc1ccc(C(=O)Nc2ccccc2N)cc1 | nt | 130.4*[16.7 µM] | nt | nt | nt | -0.7
CC(C)NC(=O)Nc1ccc2c(c1)CC(=O)N([C@H](C)CO)C[C@@H](C)[C@@H](CN(C)Cc1ccc(Oc3ccccc3)cc1)O2 | nt | 96.6*[16.7 µM] | nt | nt | nt | -0.4
CCS(=O)(=O)c1nc(S(=O)(=O)c2ccc(Cl)cc2)c(NCCCN2CCOCC2)s1 | 12.5 | 0.0 | 0.8 | -2.2 | 3.5 | -0.5
COc1ccc(CCN=C(C)C2=C(O)C(c3ccccc3)OC2=O)cc1OC (configuration not stated) | 8.4 | nt | 3.3 | -23.9 | -1.0 | 42.9*
CC(C)OC(=O)CSc1nc(Cc2cccs2)nc2ccccc12 | 2.9 | nt | 4.3 | -13.3 | -0.5 | 44.2*
C[C@H](CO)N1C[C@H](C)[C@H](CN(C)C(=O)N[C@H](C)c2ccccc2)OCc2ccccc2-c2ccccc2C1=O | nt | nt | nt | nt | nt | 0.4
CCC(=O)N[C@@H]1C=C[C@@H](CC(=O)OC)O[C@H]1CO | nt | -2.8[16.7 µM] | nt | nt | nt | -0.2
C[C@H](CO)N1C[C@H](C)[C@@H](CN(C)Cc2ccc(C(=O)O)cc2)Oc2ccc(NS(=O)(=O)c3ccccc3)cc2CC1=O | nt | 2.9[16.7 µM] | nt | nt | nt | 0.0
C[C@@H]1CN([C@H](C)CO)C(=O)c2cc(NS(=O)(=O)c3ccccc3)ccc2O[C@H]1CN(C)Cc1ccc(-c2ccccc2)cc1 | nt | 2.5[16.7 µM] | nt | nt | nt | 0.2
Oc1c(CN2CCN(c3ccccn3)CC2)cc(Cl)c2cccnc12 | -58.2 | -19.0 | 34.3 | 78.7* | -0.1 | nt
O=C(O)CSCC(=O)Nc1ccc(-c2nc3ccccc3s2)cc1 | -64.4 | 1.3 | -22.7 | -138.7 | -2.1 | nt
CCOc1cc(CNCC(C)C)cc(Cl)c1OCc1ccccc1 | 4.8 | nt | 5.1 | 18.1 | 4.5 | 43.8*
COCC(=O)N(C)C[C@@H]1Oc2ncc(C#Cc3cccnc3)cc2C(=O)N([C@H](C)CO)C[C@H]1C | nt | 112.7*[16.7 µM] | nt | nt | nt | -0.8
Cc1ccc(CSc2nnc(-c3ccncc3)o2)c(C)c1 | -14.1 | 0.5 | -6.1 | -5.9 | 1.5 | 43.1*
Nc1nccc(-c2cccs2)n1 | 1.2 | nt | 0.1 | -8.1 | 2.1 | 43.4*
CC(C)C[C@@H]1NC(=O)[C@H](C(C)C)NC(=O)c2cc([N+](=O)[O-])cc(I)c2NCC[C@@H](C(N)=O)NC1=O | 8.9 | nt | 8.5 | nt | 0.4 | nt
CC(OC(=O)C1=Cc2ccccc2OC1)C(=O)NCC1CCCO1 (configuration not stated) | nt | -9.3 | nt | -20.8 | nt | 1.9*
CC(=O)c1cccc(NC(=O)CN(C)S(=O)(=O)c2ccccc2)c1 | 10.6 | nt | 3.2 | -26.2 | -3.4 | 43.5*
O=C(NCCc1ccccc1)c1c(F)cccc1F | -45.0 | 0.5 | -55.9 | -132.6 | 2.9 | 43.0*
SMILES | 697 NFkB inh | miR-122 sensor | Jurkat NFkB inh | NR2E3 ag-1 | NR2E3 ag-2 | FGF22 binding
CCCCC1=CC2=C(c3ccco3)C(=O)C(C)(OC(=O)c3ccc(OC)cc3)C(=O)C2=CN1Cc1ccc(OC)cc1 (configuration not stated) | 6.1 | nt | 8.3 | nt | nt | nt
CCNC(=O)C[C@H]1CC[C@H]2[C@@H](COC[C@H](O)CN2C(=O)Nc2cccc(OC)c2)O1 | nt | -6.2[16.7 µM] | nt | nt | nt | -0.1
OC(c1ccc(Cl)c(Cl)c1)c1ncc(-c2ccccc2F)[nH]1 (configuration not stated) | nt | 103.7* | nt | 11.9 | nt | -0.1
CCOc1ccc(NC(C)=O)cc1[N+](=O)[O-] | -0.6 | -24.8 | 2.1 | 9.2 | 1.2 | 43.4*
CC(C)c1onc(C(=O)Nc2cccc(Cl)c2)c1[N+](=O)[O-] | -16.2 | nt | -4.5 | -10.7 | 2.0 | 43.4*
CC(=O)N1C(=O)N(C(C)=O)C2C1N(C)C(=O)N2C(C)=O (configuration not stated) | 11.8 | -3.8 | 7.3 | 18.0 | 4.8 | 43.3*
COc1cccc(NC(=O)N(C)C[C@H]2Oc3cc(-c4ccccc4F)ccc3S(=O)(=O)N([C@@H](C)CO)C[C@@H]2C)c1 | nt | 26.3[16.7 µM] | nt | nt | nt | 0.0
CO[C@H]1CN(C)C(=O)c2cc(NS(=O)(=O)c3ccc(C)cc3)ccc2OC[C@H](C)N(C(=O)NC(C)C)C[C@H]1C | nt | nt | nt | nt | nt | 0.2
C[C@@H]1CN([C@H](C)CO)C(=O)Cc2cc(NC(=O)C3CCCCC3)ccc2O[C@@H]1CN(C)S(=O)(=O)c1ccc(Cl)cc1 | nt | -12.5[16.7 µM] | nt | nt | nt | 0.3
O=C(Cc1ccc([N+](=O)[O-])cc1)c1ccccc1 | nt | nt | nt | -53.0 | nt | 0.1
COc1ccc(C(=O)NCCNc2ccc([N+](=O)[O-])cc2)cc1 | 14.0 | nt | 6.6 | 6.1 | -1.2 | 67.2*
O=C(c1cccs1)N1CCN=C1SCc1ccccc1F | 6.8 | -6.4 | 7.3 | -2.3 | -1.3 | 43.2*
Cc1ncc(CO)c(/C=N/NC(=S)Nc2ccc(Cl)c(Cl)c2)c1O | 25.5 | nt | 5.1 | 5.2 | -1.6 | 1.5*
CCCn1c(NC(=O)c2cccc(C)c2C)nc2ccccc21 | -7.7 | 118.2* | 3.5 | -45.2 | -1.8 | nt
CCOc1ccc(NC(=O)CC2C(=O)N(c3ccccc3)C(=S)N2Cc2ccccn2)cc1 (configuration not stated) | -7.0 | 7.4 | -15.9 | -6.2 | 2.1 | nt
O=C(CN(c1ccc2c(c1)OCCO2)S(=O)(=O)c1ccccc1)N1CCN(Cc2ccccc2)CC1 | -9.5 | -7.1 | 14.1 | 11.1 | 2.9 | 43.5*
O=S(=O)(c1cccc2cccnc12)N1CCCc2ccccc21 | 18.3 | 12.3 | 7.7 | -11.8 | -2.7 | 43.2*
CCC(=O)N1[C@@H]2Cn3c(ccc(-c4ccccc4)c3=O)[C@H]1[C@@H](C(=O)N1CCN(C)CC1)[C@@H]2CO | nt | -3.9[16.7 µM] | nt | nt | nt | 0.0
O=C(NCCO)Nc1ccc2nc(-c3ccco3)c(-c3ccco3)nc2c1 | -0.5 | nt | 10.6 | nt | 46.2* | nt

Assay outcomes deposited in PubChem BioAssay by several laboratories.
